This note sets out measurements from PubChem BioAssay AID624466 (The Scripps Research Institute Molecular Screening Center, 2012).

Among all 360,000 compounds or so, about 5,400 (1.5%) were called active. The sample holds actives, similar compounds and a random draw of the others, so the mix is not that of the screen. A number with no mark means an inactive call.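 Rule for the calls: active = inhibition above a per-plate cutoff, the mean inhibition of test compounds on that plate plus 3 SD (cut at about 49% in these data); inactive = the rest.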

Chain of Trace amine-associated receptor 1 (Homo sapiens) (Q96RJ0 whole entry, looked up): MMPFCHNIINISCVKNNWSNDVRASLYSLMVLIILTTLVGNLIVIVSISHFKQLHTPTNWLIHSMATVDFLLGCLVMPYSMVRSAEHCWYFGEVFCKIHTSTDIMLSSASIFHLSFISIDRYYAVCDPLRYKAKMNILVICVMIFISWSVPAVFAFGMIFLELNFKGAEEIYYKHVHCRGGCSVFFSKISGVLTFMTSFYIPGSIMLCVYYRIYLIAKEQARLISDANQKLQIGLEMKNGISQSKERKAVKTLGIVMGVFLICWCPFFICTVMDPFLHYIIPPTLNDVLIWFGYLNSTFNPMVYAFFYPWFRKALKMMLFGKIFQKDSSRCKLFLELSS

This test has as its target Trace amine-associated receptor 1 (Homo sapiens) (UniProt Q96RJ0). Put plainly: blockers of beta-PEA-driven TAAR1 calcium signal – Fluo-8 calcium fluorescence, CHO RD-HGA16 cells, primary screen (AID 624466).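 Note: 0% = DMSO plus EC80 beta-PEA response and 100% = DMSO alone without agonist.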 Conditions: CHO RD-HGA16 TAAR1, Fluo-8 calcium fluorescence, antagonist; at 3 µM; active compounds read high. The essentials: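 Test system: CHO RD-HGA16 cells bearing hTAAR1 | Reagent: β-PEA, EC80 | Compound dosing: 3 µM, single point | Schedule: Dye loading 75 min at 37 °C, then 30 min room temperature | Signal: Calcium fluorescence with Fluo-8 | Evaluation: Percent inhibition of PEA-evoked calcium signal, max/basal emission ratio | Control set: DMSO-only wells and EC80 β-PEA-stimulated wells | Repeats: Singlicate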
A word on the inhibition: it is the change of the read-out against control, counted positive when it falls. `CCOc1ccc(-c2cc(C(=O)N/N=C/c3ccc(O)cc3)c3ccccc3n2)cc1`: the inhibition was 0.39%.

As for `C[C@H](NC(=O)[C@@H]1CCCN1C(=O)[C@@H]1CCCN1C(=O)c1ccccc1)c1ccccc1`, the inhibition was 2.01%.

For `COC(=O)c1ccc2nc(-c3cccc(Br)c3)c(Cc3ccc(OC)cc3C)n2c1`, the inhibition was -4.86%.

With `Cc1cccc(-c2nc3ccc(C(=O)NCCN4CCN(C)CC4)cc3nc2-c2cccc(C)c2)c1`, the inhibition was -13.7%.

Regarding `OC(c1cc(Cl)cc(Cl)c1)c1ncc(-c2ccccc2C(F)(F)F)[nH]1` (configuration not stated), the inhibition was 11.8%.

On to `C/C(=N/O)c1ccc(N2C(=O)C3C4C=CC(C3C2=O)C2C3C(=O)N(c5ccc(/C(C)=N/O)cc5)C(=O)C3C42)cc1` (configuration not stated), for which the inhibition is -2.86%.

In the case of `CCNS(=O)(=O)c1ccc(CCC(=O)N2CCN(c3cc(Cl)ccc3C)CC2)cc1`, the inhibition is 65.9% (active).

For the molecule `C=CCn1c(=O)c2ccccc2n2c(SCC(=O)N3CCCc4ccccc43)nnc12`, the inhibition is 5.64%.

As for `CC(C)(C)C(=O)Nc1ccc(C(=O)N/N=C/c2ccccc2OC(=O)c2ccc(Cl)cc2Cl)cc1`, the inhibition was 26.4%.

As for `S=C(Nc1ccc(Br)cc1Cl)NC1CCN(Cc2ccccc2)CC1`, the inhibition is 0.09%.

Consider `COCCNC(=O)C1C(=O)Nc2ccccc2C(=O)N1c1ccc2c(c1)OCCO2` (configuration not stated), for which the inhibition was -30.9%.

Take `Cc1ccccc1S(=O)(=O)N1[C@@H](c2cccc(Cl)c2)C(C(=O)O)=CC[C@H]1c1ccc(Cl)cc1`: the inhibition was 50.1% (active).

For the molecule `CCC(=O)Oc1cccc(C(=O)Nc2ccc(-c3nnc(-c4ccco4)o3)cc2)c1`, the inhibition is 63.3% (active).

As to `Cc1ccc(S(=O)(=O)N2CCC(=O)N([C@H](COCc3ccccc3)C(C)C)CC2)cc1`, the inhibition is 1.41%.

Regarding `Cn1cccc1C(=O)OCC(=O)c1ccc(Br)s1`, the inhibition was -0.72%.

Turning to `COC(=O)C(C)N(C#N)c1nc(C)nc(C)n1` (configuration not stated), the inhibition was -2.26%.

`Cc1ccc(S(=O)(=O)N2CC3C(=O)C[C@@H](c4ccccc4Cl)N(S(=O)(=O)c4ccc(C)cc4)C3CC2c2ccccc2)cc1` (some centres not stated): the inhibition is 2.68%.

On to `C=CCC[C@@H](Cc1ccc(F)cc1)C(=O)OC[C@@H](C)NC(=O)[C@H](CC=C)CC(=O)N(CCO)Cc1ccccc1`, for which the inhibition is 46.1%.

`CC(NC(=O)c1ccccc1)C(=O)OCC(=O)Nc1cccc(S(=O)(=O)N2CCCC2)c1` (configuration not stated): the inhibition was -4.21%.

In the case of `S=C(NCc1ccco1)Nc1ccc2c(c1)OCCO2`, the inhibition is -13.5%.

As to `CCCNC(=S)N1CCCC(c2nc3ccccc3[nH]2)C1` (configuration not stated), the inhibition is 1.96%.

`CCC(c1nnnn1-c1ccc2c(c1)OCCO2)N1CCN(c2ccc(C(F)(F)F)cn2)CC1` (configuration not stated): the inhibition is 24.4%.

As to `Cc1noc(C)c1S(=O)(=O)N(CC(=O)Nc1ccc2c(c1)OCCO2)c1ccc(C(C)C)cc1`, the inhibition was 52.7% (active).

Take `Cc1c(C(=O)Nc2ccccc2Cl)oc2ccc(S(=O)(=O)N3CCC4(CC3)OCCO4)cc12`: the inhibition was 46.8%.

Turning to `O=S1(=O)CC(N2CCN(CCO)CC2)CN1Cc1cn(Cc2ccc(Cl)cc2)nn1` (configuration not stated), the inhibition was -8.26%.

Take `O=C(COC(=O)c1ncc(Cl)c(Cl)c1Cl)NC1CCS(=O)(=O)C1` (configuration not stated): the inhibition was -31.4%.

As to `Nc1c(C(=O)c2cccs2)sc2nsc(SCCN3CCCCC3)c12`, the inhibition is 61.2% (active).

Consider `Cc1ccc(N2CC(C(=O)N3CCC4(CC3)CC(=O)c3ccccc3O4)CC2=O)cc1C` (configuration not stated), for which the inhibition was -12.3%.

As for `CNC(=O)c1[nH]cnc1C(=O)N[C@@H](CC(C)C)C(=O)OCc1ccccc1`, the inhibition is 23.5%.

Regarding `COc1ccc(NC(=O)C2=C(C)NC(=O)NC2c2ccccc2[N+](=O)[O-])cc1` (configuration not stated), the inhibition is 1.55%.

With `CC(C)C[C@H]1CNC(=O)C(=O)N1C[C@H]1CCCN1C[C@H](Cc1ccc(O)cc1)N1C[C@H](CC(C)C)N(CC2CCCCCC2)C(=O)C1=O`, the inhibition is 6.77%.

For the molecule `COc1ccc(-n2c(-c3ccc(Cl)cc3)n[nH]c2=S)c(OC)c1`, the inhibition was -24.1%.

`CCCCOCCCNC(=O)C[C@@H]1C[C@@]2(C(=O)OCC)CCCC=C2N(CCC2=CCCCC2)C1=O`: the inhibition is -7.17%.

Turning to `Oc1ccccc1N1CCN(c2ncnc3sc(-c4ccccc4)cc23)CC1`, the inhibition was 58.6% (active).

For `CC(=O)C1=C(C)N(Cc2ccc(Cl)cc2)C(=S)NC1c1ccc(F)cc1` (configuration not stated), the inhibition was 28.2%.

For the molecule `Cc1ccnc(NC(=O)C2CCN(S(=O)(=O)c3c(C)c(C)cc(C)c3C)CC2)c1`, the inhibition was 50% (active).

`CN1C(=O)CN2CCc3ccccc3C2c2cc(Cl)ccc21` (configuration not stated): the inhibition was -4.12%.

For the molecule `Cc1cc(OCCCN2CCN(Cc3ccccc3)CC2)ccc1[N+](=O)[O-]`, the inhibition was -20.9%.

Consider `COc1ccc(S(=O)(=O)N(CC(=O)N/N=C/c2ccc(C(=O)O)cc2)Cc2ccccc2)cc1OC`, for which the inhibition is -28.3%.

For `CO[C@@H]1CN(C)C(=O)c2cc(NC(=O)Nc3cc(F)ccc3F)ccc2OC[C@H](C)N(C(=O)c2ccccn2)C[C@@H]1C`, the inhibition is -23.9%.

Take `Cc1ccc(C)c(S(=O)(=O)N2CCN(CC(=O)Nc3ccc([N+](=O)[O-])cc3)CC2)c1`: the inhibition is 28.5%.

For the molecule `Cc1ccc(C2=CSC3=NS(=O)(=O)CCN23)cc1C`, the inhibition is 10.5%.

Regarding `O=C(NCCN1CCOCC1)c1ccc(/C=C2\Sc3ccccc3N(Cc3ccc(F)cc3)C2=O)cc1`, the inhibition was 70.2% (active).

`CN(C)CCCn1c(SCCN2C(=O)c3ccccc3C2=O)nc2ccccc2c1=O`: the inhibition is -1.92%.

For `CC(=O)Nc1ccc(OCCC[n+]2cccc(C(=O)[O-])c2)cc1`, the inhibition was 10.6%.

Consider `CC(=O)Nc1ccc(NC(=O)COC(=O)C2CCC(C(C)(C)C)CC2)cc1` (configuration not stated), for which the inhibition was 65.2% (active).

Take `O=C1/C(=C/c2cccs2)SC(=S)N1C1CCS(=O)(=O)C1` (configuration not stated): the inhibition was -5.52%.

In the case of `CC1CCCCN1C(=S)NCc1ccccc1` (configuration not stated), the inhibition was -12.2%.

As for `O=C(CNC(c1ccccc1)c1ccccc1)Nc1ccc(F)cc1`, the inhibition is -11.9%.

As to `COc1cccc(CNC(=O)[C@H]2CCCN2C(=O)[C@H]2CCCN2C(=O)C2CCCCC2)c1`, the inhibition was -16.5%.

As to `Cc1onc(-c2ccccc2)c1-c1nnc(COC(=O)c2ccc(N(C)C)cc2)o1`, the inhibition is 73.5% (active).

In the case of `O=C(C(=O)N1CCC(CNS(=O)(=O)Cc2ccccc2)CC1)c1cc2ccccc2o1`, the inhibition is -11.1%.

Regarding `CCCNC(=O)C1(C)CCN(Cc2csc(-c3ccc(Cl)cc3)n2)C1` (configuration not stated), the inhibition is -5.66%.

Take `O=C(O)C1CCCN(S(=O)(=O)c2cccc3cccnc23)C1` (configuration not stated): the inhibition is -9.13%.

Consider `O=[N+]([O-])c1ccc(N/N=C/c2ccccc2)cc1`, for which the inhibition was 61.6% (active).

Take `Cc1nc(N2CCN(c3ccccn3)CC2)c2c(C)c(C(=O)Nc3ccc(F)cc3)sc2n1`: the inhibition was 58% (active).

Regarding `Cc1nc(NC(=O)C(C)(C)C)sc1[N+](=O)[O-]`, the inhibition was -6.34%.

On to `c1ccc(Cn2nnc3c(NCC4CC4)ncnc32)cc1`, for which the inhibition was -5.34%.

Turning to `NC(=O)C1CCN(C(=O)c2ccc(F)c(S(=O)(=O)N3CCOCC3)c2)CC1`, the inhibition was 6.75%.

As to `COc1ccc(CCNC(=O)COC(=O)Cc2ccccc2F)cc1`, the inhibition was -11.5%.

Turning to `COc1ccc2[nH]c(=O)c(CN(Cc3cccnc3)S(=O)(=O)c3ccccc3F)cc2c1`, the inhibition is 69.4% (active).

As for `CCC(C)CN1C(=O)CN(S(C)(=O)=O)CC1(C)C(=O)Nc1ccc2c(c1)OCCO2` (configuration not stated), the inhibition is -7.39%.

With `NC(=O)c1ccsc1NC(=O)COC(=O)COc1ccc(C=O)cc1`, the inhibition was 24.6%.

As for `O=S(=O)(NCC1CCCO1)c1cnc(Cl)c(Cl)c1` (configuration not stated), the inhibition is 12.4%.

`CC(=O)Oc1ccc(Cn2c(C)c(C(=O)NCc3ccc(C#N)cc3)sc2=O)cc1`: the inhibition is 85.1% (active).

Consider `COCOCCn1cc(CN2CCS(=O)(=O)N(Cc3ccc(-c4ccccc4)cc3)C(CC(C)C)C2=O)nn1` (configuration not stated), for which the inhibition was 54.1% (active).

Turning to `COc1ccc(CCNC(=O)c2nnc(CS(=O)(=O)c3ccccc3)o2)cc1OC`, the inhibition was -2.06%.

Take `COc1cc(OC)c(N2CC(C(=O)Nc3cc(Cl)ccc3N3CCOCC3)CC2=O)cc1Cl` (configuration not stated): the inhibition is 6.19%.

On to `CC(C)C1Cc2[nH][nH]c(=O)c2C(c2ccc(Cl)cc2)O1` (configuration not stated), for which the inhibition was -21.6%.

As for `COc1ccc(NC(=O)CN(C)C(=O)c2cc(-c3ccc(C)o3)nc3ccccc23)cc1`, the inhibition is 54.9% (active).

Regarding `O=C(CSc1nc2ccccc2c(=O)n1CCCO)N1CCc2ccccc21`, the inhibition is -4.55%.

Regarding `O=C(NNC(=S)NC(=O)c1cn(-c2ccccc2)nc1-c1ccccc1)c1ccncc1`, the inhibition was 49.8% (active).

For the molecule `O=C(Nc1nnc(SCc2c(Cl)cccc2Cl)s1)c1cccc([N+](=O)[O-])c1`, the inhibition was -16.3%.

Take `C[C@@H](CN1C2=NC[C@@H](Cc3ccccc3)N2C[C@H]1Cc1ccc(O)cc1)NC(=O)CCC1CCCCC1`: the inhibition is -6.17%.

Take `Cc1ccc(N/C(N)=N/c2nc(C(F)(F)F)cc(C(F)(F)F)n2)cc1`: the inhibition is 1.49%.

For `CCOC(=O)C1CSCCS(=O)(=O)N1Cc1ccc(Cl)cc1` (configuration not stated), the inhibition is -2.26%.

Regarding `Cc1ccc(NC(=O)N2c3ccccc3SC2c2ccco2)c(C)c1` (configuration not stated), the inhibition was -10.8%.

Regarding `Cc1c(C(=O)Nc2cccc(S(=O)(=O)N3CCOCC3)c2)oc2ccccc12`, the inhibition is 13.3%.

Consider `C[C@H](CO)N1C[C@H](C)[C@@H](CN(C)C(=O)Nc2ccccc2F)OCc2cn(nn2)CCCC1=O`, for which the inhibition was 6.99%.

Regarding `CC(C)c1ccc(OCC(O)Cn2cnc3ccccc32)cc1` (configuration not stated), the inhibition was -0.64%.

Consider `Cc1ccc(NC(=O)COC(=O)CNC(=O)c2ccc(Cl)cc2Cl)cc1S(=O)(=O)N1CCOCC1`, for which the inhibition was -20.3%.

On to `CCCCCCc1cc2cc(-c3nnc(-c4cccc(OC)c4)o3)c(=O)oc2cc1O`, for which the inhibition is 15.5%.

`CCOc1cc(C(=O)N2CCc3cc(OC)c(OC)cc3C2)ccc1OC(F)F`: the inhibition is -21.9%.

On to `C[C@H](NC(=O)c1nc[nH]c1C(=O)NCC(=O)OC(C)(C)C)c1ccccc1`, for which the inhibition was -2.15%.

On to `COc1ccc(S(=O)(=O)N2CCC(C(=O)NCCC(=O)NCc3cccc(OC)c3)CC2)cc1`, for which the inhibition is -10.5%.

Consider `CCOC(=O)C1(C)CCCN(C(=O)c2ccc(N(C)C)cc2)C1` (configuration not stated), for which the inhibition is -13.8%.

As to `CCOC(=O)C1CCCN(C(=O)c2cccc(S(=O)(=O)N3CCOCC3)c2)C1` (configuration not stated), the inhibition was -16.4%.

As for `CCC1CCCCN1CCNS(=O)(=O)c1ccc2c(c1)CCN2C(C)=O` (configuration not stated), the inhibition was -5.09%.

In the case of `COC(=O)[C@]12CCCCC=C1N(Cc1ccc3c(c1)OCO3)C(=O)[C@H](CC(=O)NCc1cccs1)C2`, the inhibition is 21.1%.

For the molecule `CCC(c1nc2ccccc2[nH]1)n1c(=O)c(-c2cccs2)nc2ccccc21` (configuration not stated), the inhibition was -2.04%.

As to `COc1cc(OC)cc(C(=O)OCC(=O)Nc2sccc2C(N)=O)c1`, the inhibition was 63% (active).

Regarding `CC(C)C[C@@H](COCc1ccc(Cl)cc1)N1CCN(C(=O)c2ccc(Cl)cc2Cl)CCC1=O`, the inhibition was 15.1%.
